This is one part of a sample in which hits are shown more often than they occur.
PKD1 inh: inhibitors of human PKD1 kinase, biochemical, fluorescence polarization; 0.056% of 200,000 active; PKD1 kinase fluorescence polarization assay; inhibition, % (concentration not given with the values); Serine/threonine-protein kinase D1 (Homo sapiens), Q15139
ABCG2 block: ABCG2 efflux pump inhibitors, primary screen, multiplex with ABCB1, IgMXP3 cells, flow cytometry. Broad substrate specificity ATP-binding cassette transporter ABCG2 (Homo sapiens), Q9UNQ0. JC-1 efflux. inhibition, % at 6.6 µM. 0.1% of 190,000 active. AID 1325, 2008;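 active = inhibition above 80%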;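 also: 0% = DMSO and 100% = nicardipine control wells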
Target sequence (Q9UNQ0 whole entry, looked up): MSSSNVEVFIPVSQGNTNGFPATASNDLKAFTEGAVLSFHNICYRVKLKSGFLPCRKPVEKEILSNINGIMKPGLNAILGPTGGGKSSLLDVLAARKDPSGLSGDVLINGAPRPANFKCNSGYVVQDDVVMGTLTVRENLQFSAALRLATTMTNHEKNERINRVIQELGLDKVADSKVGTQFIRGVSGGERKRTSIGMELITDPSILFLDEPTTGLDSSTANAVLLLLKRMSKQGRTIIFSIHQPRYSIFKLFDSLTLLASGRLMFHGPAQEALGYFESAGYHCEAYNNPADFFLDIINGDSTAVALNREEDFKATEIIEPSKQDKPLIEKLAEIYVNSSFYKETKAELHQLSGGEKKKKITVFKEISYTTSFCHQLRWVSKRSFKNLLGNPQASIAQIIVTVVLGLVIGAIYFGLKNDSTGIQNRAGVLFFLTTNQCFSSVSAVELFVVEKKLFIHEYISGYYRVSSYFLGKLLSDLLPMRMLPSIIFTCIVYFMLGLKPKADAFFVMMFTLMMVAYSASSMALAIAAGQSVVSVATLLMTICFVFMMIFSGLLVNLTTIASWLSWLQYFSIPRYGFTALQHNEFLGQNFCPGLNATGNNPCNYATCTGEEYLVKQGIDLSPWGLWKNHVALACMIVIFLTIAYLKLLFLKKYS
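System: two drug-resistant human cell lines, ABCG2 and ABCB1; controls: nicardipine high and DMSO low controls; times: 10 min exposure at 25 °C with rotation, no wash; detection: flow cytometry of retained JC-1 fluorescence; read-out basis: percent efflux inhibition, scaled nicardipine 100% to DMSO 0%; doses: one concentration, 6.6 µM final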
Lmaj promast: Leishmania major promastigote growth inhibition, primary screen; Leishmania major promastigotes, resazurin fluorescence viability; inhibition, % at 10 µM; 9% of 200,000 active;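 also: promastigotes grown with compound for 44 hours at 28 °C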
Avidin fluor: green autofluorescence of compounds with avidin beads – biophysical, 488/530 nm, flow cytometry, artefact control, profiling panel. AID 1775, 2009. 0.38% of 220,000 active. fluorescence (KMESF) at 10 µM. compound fluorescence 488/530 nm; hits give high values; in the data active = fluorescence above about 47
GSH fluor: compound fluorescence on glutathione beads, profiling panel, artefact control, biophysical, 488/530 nm, flow cytometry; 0.25% of 190,000 active; fluorescence (KMESF) at 10 µM; GSH beads flow cytometry, compound fluorescence 488/530 nm; hits give high values; AID 1776, 2009; in the data active = fluorescence above about 89;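 also: glutathione beads carrying GST-tagged Bcl family fusion proteins plus one bare bead set; values are compound well signal with DMSO vehicle wells as background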
ABCB1 inh: ABCB1 efflux pump inhibitors, primary screen, cell-based, multiplex, flow cytometry, ABCG2 counter-screen; ATP-dependent translocase ABCB1 (Homo sapiens), P08183; CCRF-Adr cells, JC-1 efflux; inhibition, % at 6.6 µM; 0.067% of 190,000 active; in the data active = inhibition above about 40%;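 also: 0% = vehicle and 100% = reference inhibitor; higher value means more JC-1 retained so stronger ABCB1 efflux block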
The depositor's hits bear a star. Rule as the data show it, unless noted: active = inhibition above about 50%; inactive = the rest.

O=Cc1cc2ccccc2nc1SCCCF was read as PKD1 inh 3.4, ABCG2 block 6.5, Lmaj promast 58.2*, Avidin fluor 12, GSH fluor 15 and ABCB1 inh 0.6.
Screening CCn1c(NCc2ccccc2NS(=O)(=O)c2ccc(C)cc2)nc2ccccc21 returned PKD1 inh -4.4, ABCG2 block 7.9, Lmaj promast 71.8*, Avidin fluor 2, GSH fluor 7 and ABCB1 inh 1.2.
CS(=O)(=O)N(CC(=O)Nc1ccc2c(c1)OCCO2)Cc1ccccc1 was read as PKD1 inh -7.6, ABCG2 block 2.6, Lmaj promast 0.5, Avidin fluor 7, GSH fluor 55 and ABCB1 inh 0.5.
`O=C(Nc1ccc2c(c1)OCO2)C1CCN(S(=O)(=O)Cc2ccccc2)CC1` gave PKD1 inh -4.1, ABCG2 block 7.2, Lmaj promast -3.6, Avidin fluor 11, GSH fluor 11 and ABCB1 inh 0.4.
`O=C(Nc1ccc(NC(=S)NC(=O)c2cccs2)cc1)c1ccccc1` gave PKD1 inh -2.5, ABCG2 block -3.0, Lmaj promast -3.4, Avidin fluor 0, GSH fluor 8 and ABCB1 inh -0.1.
Cc1ccc2cc(C(c3nnnn3C3CCCC3)N(Cc3ccccc3)Cc3ccco3)c(=O)[nH]c2c1 (centres undefined) was read as PKD1 inh -20.8, ABCG2 block 1.7, Lmaj promast 79.7*, Avidin fluor 34, GSH fluor 13 and ABCB1 inh 2.1.
`Cn1c(NCc2c(O)ccc3ccccc23)nc2ccccc21` gave PKD1 inh -0.7, ABCG2 block 20.9, Lmaj promast 100.4*, Avidin fluor 11, GSH fluor 34 and ABCB1 inh -0.1.
For O=C(Nc1ccc(F)cc1)NC1CCN(Cc2ccccc2)CC1 the results were PKD1 inh -1.7, ABCG2 block 1.9, Lmaj promast 54.8*, Avidin fluor 10, GSH fluor 20 and ABCB1 inh -0.1.
CCOC(=O)c1c(/N=C/N(C)C)sc(/C=N/Nc2ccccc2)c1-c1ccccc1 was read as PKD1 inh -4.7, ABCG2 block -18.9, Lmaj promast 94.8*, Avidin fluor 12, GSH fluor 5 and ABCB1 inh -1.2.
`CC(=O)Nc1sc2c(c1-c1nc3ccccc3s1)CCN(C(C)C)C2` gave PKD1 inh 1.6, ABCG2 block 8.9, Lmaj promast 100.2*, Avidin fluor 6, GSH fluor 19 and ABCB1 inh 7.1.
For COc1cc(C)c(S(=O)(=O)N2CCN=C2c2ccccc2)cc1C the results were PKD1 inh -9.0, ABCG2 block -4.7, Lmaj promast 93.5*, Avidin fluor 6, GSH fluor 2 and ABCB1 inh 0.2.
For Cc1ccccc1OCCCCCNCCO the results were PKD1 inh -5.3, ABCG2 block 1.1, Lmaj promast 61.7*, Avidin fluor 5, GSH fluor 57 and ABCB1 inh 0.4.
O=C(Cn1ccc(C(F)(F)F)n1)Nc1cccc(S(=O)(=O)N2CCCCC2)c1 was read as PKD1 inh 2.8, ABCG2 block 0.1, Lmaj promast 6.5, Avidin fluor 10, GSH fluor 27 and ABCB1 inh -0.4.
Screening Cc1ccc(N=Nc2ccc(O)c3ncccc23)cc1C returned PKD1 inh -6.1, ABCG2 block 1.5, Lmaj promast 100.2*, Avidin fluor 10, GSH fluor 10 and ABCB1 inh 0.4.
Screening Cc1c(C#N)c(N=CN(C)C)c(C(=O)c2ccc(Br)cc2)n1-c1ccc(Cl)cc1 returned PKD1 inh 2.5, ABCG2 block 3.8, Lmaj promast 99.7*, Avidin fluor 12, GSH fluor 21 and ABCB1 inh 1.1.
Screening Cc1ccc(N=Nc2ccc(O)c3ncccc23)cc1 returned PKD1 inh -12.9, ABCG2 block 2.7, Lmaj promast 100.3*, Avidin fluor 4, GSH fluor 3 and ABCB1 inh 0.0.

Screening results from PubChem.
